Legend:
[1] = tested on: splenocytes of immunised HLA-DR4 transgenic mice; test: Epitope mapping, HLA-DR4 transgenic mice; format: cell-based, mouse; details: Supplementary Figure 3
[2] = tested on: splenocytes of immunised HLA-DP4 transgenic mice (IFNγ); format: cell-based, mouse; details: anti-CD4 20 µg/ml, 15 min prior to peptide
Summary of the method: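 HLA-A2.1/HLA-DP4/hCD4 transgenic mice (8–12 weeks) immunised s.c. at tail base on days 0, 7 and 14 with 25 µg peptide in PBS emulsified with CpG ODN 1826 and MPLA (5 µg each). Spleens taken day 20. Splenocytes (5 × 10^5/well) given anti-CD4 GK1.5 before 10µg/ml peptide; quadruplicate wells, 40 h, 37°C, 5% CO2. LPS positive control. Spots counted automatically.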

[3] = tested on: TCR α and β chain CDR3 of CD4+ CFSE^high and CFSE^low cells; test: TCR α and β CDR3 repertoire diversity of sorted CD4+ CFSE high/low cells; set-up: species or system human; details: for Diversity Index (D50) TRA / Diversity Index (D50) TRB: day 10, non-normalised
Summary of the method: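 CD25-depleted human PBMCs were labelled with 5µM CFSE for 5 min at room temperature and cultured at 1.5-2x10^6/ml with 10μg/ml citrullinated peptide or vehicle. On day 10 they were stained for CD4/CD8 and sorted into CD4+ CFSEhigh and CFSElow populations. RNA then went through RT-PCR, ARM-PCR with human TCR α/β primers, and NGS bulk sequencing. D50 is the percentage of clones accounting for the cumulative 50% of CDR3 counts.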

[4] = tested on: HLA-DP4; details: cited from earlier work
[5] = target: HLA-DP4 (HLA-DPA*0103 α chain / HLA-DPB*0401 β chain) (human); test: ELISA
[6] = donor BD0011, CD4+ CFSE^High (non-proliferating)
[7] = donor BD0011, CD4+ CFSE^Low (proliferating)
[8] = donor BD0008, CD4+ CFSE^High (non-proliferating)
[9] = donor BD0008, CD4+ CFSE^Low (proliferating)

## FSSLNL-cit-ETNLDSL [Vimentin 418-431 cit]
[1]
  shorter epitope mapping in HLA-DR4 transgenic mice: consistent with findings in the HLA-DR4 transgenic mice mapping shorter peptide sequences

## LPNFSSLNL-cit-ETNLDSLPL [Vimentin 415-433 cit]
[2]
  IFNγ ELISpot response in presence of CD4 blocking antibody: Responses were lost
[3]; [6]
  Diversity Index (D50) TRA: 9.9
  Diversity Index (D50) TRB: 5.9
[3]; [7]
  Diversity Index (D50) TRA: 0.7
  Diversity Index (D50) TRB: 0.5
[3]; donor BD0011, compared with non-proliferating CD4 population
  TCR clonality of responding CD4 T cells: a bias of TCR Vβ and Vα sequences among CD4+ proliferating cells (CFSE^low)

## LQYM-cit-ADQAAGGLR [collagen II]
[4]
  binding to HLA-DP4 (literature): not to bind to HLA-DP4

## NQDFTN-cit-INKLKNS [fibrinogen]
[4]
  binding to HLA-DP4 (literature): not to bind to HLA-DP4

## VIGMDVAASEFF-cit-SG [Enolase 241-255 cit]
[1]
  shorter epitope mapping in HLA-DR4 transgenic mice: consistent with findings in the HLA-DR4 transgenic mice mapping shorter peptide sequences

## VIGMDVAASEFF-cit-SGKYDLD [Enolase 241-260 cit]
[2]
  IFNγ ELISpot response in presence of CD4 blocking antibody: Responses were lost

## cit-SYVTTST-cit-TYSLGS [Vimentin 28-42 cit]
[1]
  shorter epitope mapping in HLA-DR4 transgenic mice: consistent with findings in the HLA-DR4 transgenic mice mapping shorter peptide sequences

## cit-SYVTTST-cit-TYSLGSAL-cit-PSTS [Vimentin 28-49 cit]
[2]
  IFNγ ELISpot response in presence of CD4 blocking antibody: Responses were lost
[3]; [8]
  Diversity Index (D50) TRA: 12.8
  Diversity Index (D50) TRB: 17
[3]; [9]
  Diversity Index (D50) TRA: 0.4
  Diversity Index (D50) TRB: 0.2
[3]; donor BD0008, compared with non-proliferating CD4 population
  TCR clonality of responding CD4 T cells: a bias of TCR Vβ and Vα sequences among CD4+ proliferating cells (CFSE^low)

## non-biotinylated Hepatitis B surface antigen aa 181–193 peptide
[5]
  percent inhibition of the binding of the biotinylated Hepatitis B peptide: 50%
